Measured values reported in ChEMBL document CHEMBL5107950, “Structure-based design of haloperidol analogues as inhibitors of acetyltransferase Eis from Mycobacterium tuberculosis to overcome kanamycin resistance” (RSC Med Chem, 2021).
Converted amounts (≈) assume the structure as drawn. The source made the active and inactive calls. The calls are words filed in the database; no cut-off is given here.

Key:
[1] = test system: Mycobacterium tuberculosis variant bovis; test: Antibacterial activity against Mycobacterium bovis BCG ATCC 35734 assessed as inhibition of bacterial growth incubated upto 3 weeks hrs by resazurin dye based double-dilution method; type: functional; details: BCG ATCC 35734, 504 h
Method in brief: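 Double-dilution broth MIC. Media: M. smegmatis, Mueller-Hinton; M. abscessus, 7H9 + 0.05% Tween80 + 0.4% glycerol; mc²6230, 7H9 + 0.05% tyloxapol, 0.5% glycerol, 10% OADC, 0.2% casamino acids, 24 µg/mL pantothenate; other mycobacteria, 7H9 + 0.05% Tween80, 0.4% glycerol, 10% ADC. Inoculum from agar set to 0.5 McFarland, then diluted 1:100.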

[2] = test system: Mycobacterium tuberculosis variant bovis; test: Antibacterial activity against Mycobacterium bovis BCG ATCC 35734 in presence of clofazimine by checkerboard assay; type: functional, organism-based
Method in brief: (§1)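 Checkerboard in 96-well plates. Antibiotic two-fold serially diluted along columns, haloperidol derivative two-fold along rows. Bacteria prepared as for the MIC determination. MICs alone and in combination used to calculate FICI. At least duplicate independent trials.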

[3] = test system: Mycobacterium tuberculosis variant bovis; test: Antibacterial activity against Mycobacterium bovis BCG ATCC 35734 in presence of clarithromycin by checkerboard assay; type: functional, organism-based; method in brief: as §1
[4] = test system: Mycobacterium tuberculosis variant bovis; test: Synergistic antibacterial activity against Mycobacterium bovis BCG ATCC 35734 in presence of spectinomycin by checkerboard assay; type: functional, organism-based; method in brief: as §1

SMILES | MIC [1] [µM] | also measured
Cc1ccc(S(=O)(=O)N2CCC(O)(c3ccc(Cl)cc3)CC2)cc1 | > 62.5 | 
O=C(CCCN1CCC(O)(c2ccccc2)CC1)c1ccc(F)cc1 | > 62.5 | 
O=C(CCCN1CCC(O)(c2ccc(Cl)cc2)CC1)c1ccc(Cl)cc1 [CHLOROHALOPERIDOL] | 62.5 (≈ 24.5 µg/mL) | Activity [2]: Active; Activity [3]: Active; Activity [4]: Active
CC1CC(C)CN(CCCC(=O)c2ccc(C(C)(C)C)cc2)C1 (stereo not drawn) | 31.3 (≈ 9.88 µg/mL) | 
O=C(CCCN1CCC(c2ccc(Cl)cc2)CC1)c1ccc(F)cc1 | 62.5 (≈ 22.5 µg/mL) | 
CC(C)c1ccc(C(=O)CCCN2CCC(O)(c3ccc(Cl)cc3)CC2)cc1 | 1 (≈ 0.4 µg/mL) | 
COc1ccc(C(=O)CCCN2CCC(O)(c3ccc(F)cc3)CC2)cc1 | > 62.5 | 
CC1CCCCN1CCCOc1ccc(F)cc1 (stereo not drawn) | 3.9 (≈ 0.98 µg/mL) | 
CCc1ccc(C(=O)CCCN2CCC(O)(c3ccc(Cl)cc3)CC2)cc1 | 2 (≈ 0.772 µg/mL) | 
O=C(CCCN1CCC(O)(c2ccc(Cl)cc2)CC1)c1ccccc1 | 62.5 (≈ 22.4 µg/mL) | 
O=C(CCCN1CCC(O)(c2ccc(F)cc2)CC1)c1ccccc1 | > 62.5 | 
CC(C)(C)c1ccc(C(=O)CCCN2CCC(O)(c3ccc(F)cc3)CC2)cc1 | 15.6 (≈ 6.2 µg/mL) | 
O=C(CCCN1CCC(O)(c2ccc(Br)cc2)CC1)c1ccc(Cl)cc1 | 15.6 (≈ 6.81 µg/mL) | Activity [2]: Active; Activity [3]: Active; Activity [4]: Active
CC(C)(C)c1ccc(C(=O)CCCN2CCC(O)(c3ccc(Br)cc3)CC2)cc1 | 3.9 (≈ 1.79 µg/mL) | 
COc1ccc(C(=O)CCCN2CCC(O)(c3ccc(Cl)cc3)CC2)cc1 | > 62.5 | 
O=C(CCCN1CCC(O)(c2ccc(F)cc2)CC1)c1ccc(Cl)cc1 | > 62.5 | Activity [2]: Active; Activity [3]: Active; Activity [4]: Active
Cc1ccc(C(=O)CCCN2CCC(O)(c3ccc(Cl)cc3)CC2)cc1 | 15.6 (≈ 5.8 µg/mL) | 

SMILES | MIC [1] [µM] | also measured
O=C(CCCN1CCC(O)(c2ccc(F)cc2)CC1)c1ccc(F)cc1 | > 62.5 | 
O=C(CCCN1CCC(O)(c2ccc(Br)cc2)CC1)c1ccccc1 | > 62.5 | 
Fc1ccc(OCCCN2CCC(c3ccccc3)CC2)cc1 | > 62.5 | 
O=C(CN1CCC(O)(c2ccc(Cl)cc2)CC1)c1ccc(F)cc1 | > 62.5 | 
O=C(CCCN1CCC(O)CC1)c1ccc(F)cc1 | > 62.5 | 
O=C(CCCN1CCC(O)(c2ccc(F)cc2)CC1)c1ccc(Br)cc1 | 62.5 (≈ 26.3 µg/mL) | 
NNC(=O)c1ccncc1 [ISONIAZID] | ≤ 1 | 
CC(C)(C)c1ccc(C(=O)CCCN2CCC(O)(c3ccc(Cl)cc3)CC2)cc1 | 3.9 (≈ 1.61 µg/mL) | 
CC(=O)CCCN1CCC(O)(c2ccc(Cl)cc2)CC1 | > 62.5 | 
O=C(CCCN1CCC(O)(c2ccc(Cl)cc2)CC1)c1ccc(F)cc1 [HALOPERIDOL] | 62.5 (≈ 23.5 µg/mL) | 
O=C(CCCN1CCC(O)(c2ccc(Br)cc2)CC1)c1ccc(F)cc1 [BROMPERIDOL] | 62.5 (≈ 26.3 µg/mL) | 
O=C(CCCN1CCC(O)(c2ccc(Cl)cc2)CC1)c1ccc(Br)cc1 | > 62.5 | 
CC1CC(C)CN(CCCOc2ccc(F)cc2)C1 (stereo not drawn) | 15.6 (≈ 4.14 µg/mL) | 
O=C(CCCN1CCCCC1)c1ccc(F)cc1 [PRIMAPERONE] | > 62.5 | 
COc1ccc(C(=O)CCCN2CCC(O)(c3ccc(Br)cc3)CC2)cc1 | 62.5 (≈ 27 µg/mL) | 
O=C(CCCN1CCC(O)(c2ccc(Br)cc2)CC1)c1ccc(Br)cc1 | > 62.5 | 
O=C(CCCN1CC=C(c2ccc(Cl)cc2)CC1)c1ccc(F)cc1 | 15.6 (≈ 5.58 µg/mL) | 
